Laboratory results: ChEMBL document CHEMBL1275598, “In vitro activity of ceftaroline against community-associated methicillin-resistant, vancomycin-intermediate, vancomycin-resistant, and daptomycin-nonsusceptible Staphylococcus aureus isolates” (2010)

Tests used:
Staphylococcus aureus [1] = assay: Antimicrobial activity against vancomycin resistant Staphylococcus aureus VRS-1 expressing SCCmec type 2 element by microdilution method in presence of 50 mg/L calcium; type: functional
Procedure, shortened: (§1)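 Broth microdilution per CLSI in cation-adjusted Mueller-Hinton broth supplemented with calcium to 50 mg/liter final. Antibiotic powders were reconstituted per CLSI. The MIC was read visually as the lowest drug concentration with no visible growth. S. aureus ATCC 29213 and E. faecalis ATCC 29212 served as control strains.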

Staphylococcus aureus [2] = assay: Antimicrobial activity against vancomycin resistant Staphylococcus aureus VRS-3 expressing SCCmec type 4 element by microdilution method in presence of 50 mg/L calcium
Staphylococcus aureus [3] = assay: Antimicrobial activity against vancomycin resistant Staphylococcus aureus VRS-7 expressing SCCmec element by microdilution method in presence of 50 mg/L calcium; type: functional; procedure, shortened: as §1
Staphylococcus aureus [4] = assay: Antimicrobial activity against vancomycin resistant Staphylococcus aureus VRS-8 expressing SCCmec element by microdilution method in presence of 50 mg/L calcium
Staphylococcus aureus [5] = assay: Antimicrobial activity against community-acquired methicillin-resistant Staphylococcus aureus by microdilution method in presence of 50 mg/L calcium; type: functional
Procedure, shortened: (§2)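 Daptomycin MIC by CLSI broth microdilution in cation-adjusted Mueller-Hinton broth, supplemented with calcium to a final 50 mg/liter. Read visually as the lowest concentration with no visible growth. ATCC 29213 and E. faecalis ATCC 29212 served as controls. CA-MRSA and DNSSA isolates came from patients at the study hospital; VISA isolates came from NARSA.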

Staphylococcus aureus [6] = assay: Bactericidal activity against community-acquired methicillin-resistant Staphylococcus aureus assessed as antibiotic concentration that reduced the number of viable cells by =>99.9% by colony count method in presence of 50 mg/L calcium; type: functional
Procedure, shortened: (§3)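 MBC per CLSI following microdilution in cation-adjusted Mueller-Hinton broth with calcium added to 50 mg/liter final. Defined as the concentration giving ≥99.9% reduction in viable cells, judged from colony counts of the growth control well against Pearson rejection-value tables.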

Staphylococcus aureus [7] = assay: Antimicrobial activity against vancomycin-resistant Staphylococcus aureus by microdilution method in presence of 50 mg/L calcium; type: functional; procedure, shortened: as §1
Staphylococcus aureus [8] = assay: Bactericidal activity against daptomycin-nonsusceptible Staphylococcus aureus assessed as antibiotic concentration that reduced the number of viable cells by =>99.9% by colony count method in presence of 50 mg/L calcium; type: functional; procedure, shortened: as §3
Staphylococcus aureus [9] = assay: Antimicrobial activity against vancomycin intermediate Staphylococcus aureus NRS-26 expressing SCCmec type 2 element by microdilution method in presence of 50 mg/L calcium; type: functional; procedure, shortened: as §2
Staphylococcus aureus [10] = assay: Antimicrobial activity against vancomycin intermediate Staphylococcus aureus NRS-68 expressing SCCmec type 2 element by microdilution method in presence of 50 mg/L calcium; type: functional; procedure, shortened: as §2
Staphylococcus aureus [11] = assay: Antimicrobial activity against vancomycin intermediate Staphylococcus aureus NRS-73 expressing SCCmec type 4d element by microdilution method in presence of 50 mg/L calcium; type: functional; procedure, shortened: as §2
Staphylococcus aureus [12] = assay: Antimicrobial activity against vancomycin intermediate Staphylococcus aureus NRS-403 expressing SCCmec type 2 element by microdilution method in presence of 50 mg/L calcium; type: functional; procedure, shortened: as §2

In the case of `CCCCCCCCCC(=O)N[C@@H](Cc1c[nH]c2ccccc12)C(=O)N[C@H](CC(N)=O)C(=O)N[C@@H](CC(=O)O)C(=O)N[C@@H]1C(=O)NCC(=O)N[C@@H](CCCN)C(=O)N[C@@H](CC(=O)O)C(=O)N[C@H](C)C(=O)N[C@@H](CC(=O)O)C(=O)NCC(=O)N[C@H](CO)C(=O)N[C@@H]([C@H](C)CC(=O)O)C(=O)N[C@@H](CC(=O)c2ccccc2N)C(=O)O[C@@H]1C`, the MIC (Staphylococcus aureus [1]) was 1 µg/mL, the MIC (Staphylococcus aureus [2]) was 0.5 µg/mL and the MIC (Staphylococcus aureus [3]) was 1 µg/mL. For the same compound, the MIC (Staphylococcus aureus [4]) was 0.5 µg/mL, the MIC50 (Staphylococcus aureus [5]) was 0.5 µg/mL and the MIC90 (Staphylococcus aureus [5]) was 1 µg/mL. For the same compound, the MBC50 (Staphylococcus aureus [6]) was 0.5 µg/mL, the MBC90 (Staphylococcus aureus [6]) was 1 µg/mL and the MBC (Staphylococcus aureus [6]; Staphylococcus aureus) was 0.25 µg/mL. For the same compound, the MIC (Staphylococcus aureus [7]) was 0.5 µg/mL, the MIC50 (Staphylococcus aureus [7]) was 0.5 µg/mL and the MIC90 (Staphylococcus aureus [7]) was 1 µg/mL. For the same compound, the MBC (Staphylococcus aureus [8]) was 4 µg/mL, the MBC50 (Staphylococcus aureus [8]) was 8 µg/mL and the MBC (Staphylococcus aureus [8]; Staphylococcus aureus, read-out: MBC) was 5.94 µg/mL. It also gave an MIC (Staphylococcus aureus [9]) of 4 µg/mL, an MIC (Staphylococcus aureus [10]) of 1 µg/mL and an MIC (Staphylococcus aureus [11]) of 2 µg/mL. It also gave an MIC (Staphylococcus aureus [12]) of 2 µg/mL.
